The source made the active and inactive calls. No cut-off for these calls is given here.
Tests used:
Mus musculus [1] = assay: Anticonvulsant activity in Swiss Albino mouse at 300 mg/kg, ip after 0.5 hr by MES test; type: functional, organism-based; design: dose 300 mg/kg
How it was run: (§1)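 Mice (Swiss, 20-25 g) given i.p. doses of 30, 100 and 300 mg/kg under ADD program protocols, three per group, examined at 0.5 and 4 h in MES, scPTZ, scSTY or scPIC seizure tests. Value is the minimum dose protecting half or more of the mice.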

Mus musculus [2] = assay: Anticonvulsant activity in Swiss Albino mouse at 300 mg/kg, ip after 4 hrs by MES test; type: functional, organism-based; design: dose 300 mg/kg; how it was run: as §1
Mus musculus [3] = assay: Anticonvulsant activity in Swiss Albino mouse at 300 mg/kg, ip after 0.5 hr by scPTZ test; type: functional, organism-based; design: dose 300 mg/kg; how it was run: as §1
Mus musculus [4] = assay: Anticonvulsant activity in Swiss Albino mouse at 300 mg/kg, ip after 0.5 hr by scSTY test; type: functional, organism-based; design: dose 300 mg/kg; how it was run: as §1
Mus musculus [5] = assay: Anticonvulsant activity in Swiss Albino mouse at 300 mg/kg, ip after 4 hrs by scSTY test; type: functional, organism-based; design: dose 300 mg/kg; how it was run: as §1
Mus musculus [6] = assay: Anticonvulsant activity in Swiss Albino mouse at 100 mg/kg, ip after 4 hrs by scPIC test; type: functional, organism-based; design: dose 100 mg/kg; how it was run: as §1
Mus musculus [7] = assay: Neurotoxicity in Swiss Albino mouse at 300 mg/kg, ip after 0.5 hr by rotarod test; type: functional, organism-based; design: dose 300 mg/kg
How it was run: (§2)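 Swiss mice (20-25 g) are trained on an accelerating rotorod (10 rpm, 3.2 cm rod), then injected i.p. at 30, 100 or 300 mg/kg, with three per group. Neurotoxicity means failure to keep equilibrium for at least 1 min in each of three trials, checked at 0.5 and 4 h. The value reported is the minimum dose affecting half or more of the mice.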

Mus musculus [8] = assay: Neurotoxicity in Swiss Albino mouse at 300 mg/kg, ip after 4 hrs by rotarod test; type: functional, organism-based; design: dose 300 mg/kg; how it was run: as §2
Mus musculus [9] = assay: Analgesic activity in Swiss Albino mouse assessed as number of acetic acid-induced writhing per 30 min after 100 mg/kg, ip; type: functional; conditions: route intraperitoneal
How it was run: (§3)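 Mice in groups of six dosed i.p. at 100 mg/kg, controls receiving 30% v/v PEG 400 in water. Writhing induced by i.p. 0.1 mL of 3% v/v acetic acid 1 h after drug. Writhes (abdominal stretch with at least one hind limb extended) counted over 30 min; % inhibition calculated. Mean ± SEM, Student's t test.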

Mus musculus [10] = assay: Analgesic activity in Swiss Albino mouse assessed as inhibition of acetic acid-induced writhing responses at 100 mg/kg, ip; type: functional; conditions: route intraperitoneal; how it was run: as §3
Rattus norvegicus [11] = assay: Effect on spontaneous pain in Sprague-Dawley rat CCI model assessed as duration of paw withdrawal at 100 mg/kg, ip after 0.5 hr; type: functional; conditions: route intraperitoneal
How it was run: (§4)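 CCI rats (n = 4) dosed 100 mg/kg i.p. (vehicle 30% v/v PEG 400 in water). After 10 min acclimatization in a cage 5 cm above ground, cumulative time the ipsilateral paw was held off the floor over 5 min recorded, excluding locomotion lifts. Mean ± SEM; ANOVA/Bonferroni versus predrug.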

Rattus norvegicus [12] = assay: Effect on spontaneous pain in Sprague-Dawley rat CCI model assessed as duration of paw withdrawal at 100 mg/kg, ip after 1 hr; type: functional; conditions: route intraperitoneal; how it was run: as §4
Rattus norvegicus [13] = assay: Effect on spontaneous pain in Sprague-Dawley rat CCI model assessed as duration of paw withdrawal at 100 mg/kg, ip after 1.5 hrs; type: functional; conditions: route intraperitoneal
How it was run: (§5)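 Unilateral CCI of sciatic nerve (Bennett and Xie) in Sprague-Dawley rats under i.p. pentobarbital sodium (65 mg/kg). Spontaneous pain is scored over 5 min after 10 min acclimatization, as cumulative time the ipsilateral paw is held off the floor. Paw lifts from locomotion or repositioning are excluded. Drug is given at 100 mg/kg i.p. with 30% v/v PEG 400 vehicle. Mean ± SEM, n = 4, compared with predrug by ANOVA/Bonferroni.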

Rattus norvegicus [14] = assay: Effect on spontaneous pain in Sprague-Dawley rat CCI model assessed as duration of paw withdrawal at 100 mg/kg, ip after 2 hrs; type: functional; conditions: route intraperitoneal; how it was run: as §5
Rattus norvegicus [15] = assay: Anti-cold allodynia effect in Sprague-Dawley rat CCI model assessed as duration of paw withdrawal 100 mg/kg, ip after 2 hr; type: functional; conditions: route intraperitoneal
How it was run: (§6)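 CCI by sciatic nerve ligation under pentobarbital (65 mg/kg i.p.). Rats tested at baseline and 9 days post-surgery; those with allodynia dosed i.p. 100 mg/kg, vehicle 30% v/v PEG 400 in water. Acetone (100-200 µL) misted on midplantar affected paw; withdrawal duration recorded, three samples averaged, at least 3 min apart; n = 4.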

Rattus norvegicus [16] = assay: Anti-cold allodynia effect in Sprague-Dawley rat CCI model assessed as duration of paw withdrawal 100 mg/kg, ip after 2.5 hr; type: functional; conditions: route intraperitoneal; how it was run: as §6
Rattus norvegicus [17] = assay: Effect on spontaneous pain in Sprague-Dawley rat CCI model assessed as duration of paw withdrawal at 100 mg/kg, ip after 2.5 hrs; type: functional; conditions: route intraperitoneal; how it was run: as §5
Rattus norvegicus [18] = assay: Effect on spontaneous pain in Sprague-Dawley rat SNL model assessed as duration of paw withdrawal at 100 mg/kg, ip after 0.5 hr; type: functional; conditions: route intraperitoneal
How it was run: (§7)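 Rats underwent left L5 spinal nerve ligation (Kim and Chung) under i.p. pentobarbital (65 mg/kg). Spontaneous pain is recorded for 5 min after 10 min acclimatization, as cumulative duration the ipsilateral paw is lifted, excluding locomotor lifts. Dosing is 100 mg/kg i.p. in 30% v/v PEG 400/water, with testing at 0.5–2.5 h. Four rats, mean ± SEM versus predrug, one-way ANOVA with Bonferroni.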

Rattus norvegicus [19] = assay: Effect on spontaneous pain in Sprague-Dawley rat SNL model assessed as duration of paw withdrawal at 100 mg/kg, ip after 1 hr; type: functional; conditions: route intraperitoneal; how it was run: as §7
Rattus norvegicus [20] = assay: Effect on spontaneous pain in Sprague-Dawley rat SNL model assessed as duration of paw withdrawal at 100 mg/kg, ip after 1.5 hrs; type: functional; conditions: route intraperitoneal; how it was run: as §7
Rattus norvegicus [21] = assay: Effect on spontaneous pain in Sprague-Dawley rat SNL model assessed as duration of paw withdrawal at 100 mg/kg, ip after 2 hrs; type: functional; conditions: route intraperitoneal; how it was run: as §7
Rattus norvegicus [22] = assay: Effect on spontaneous pain in Sprague-Dawley rat SNL model assessed as duration of paw withdrawal at 100 mg/kg, ip after 2.5 hrs; type: functional; conditions: route intraperitoneal; how it was run: as §7
Rattus norvegicus [23] = species on record: Rattus norvegicus; assay: Anti-dynamic allodynic effect in Sprague-Dawley rat CCI model assessed as latency to paw withdrawal after 0.5 hr; type: functional
How it was run: (§8)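 Rats with sciatic nerve chronic constriction injury (pentobarbital 65 mg/kg i.p. anaesthesia), baseline and day 9 testing, then drug per randomization table. After 10 min acclimatization, affected plantar surface stroked mildly with a cotton-bud; paw lift recorded. n = 4; retested 0.5-2.5 h post-dose.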

Rattus norvegicus [24] = species on record: Rattus norvegicus; assay: Anti-dynamic allodynic effect in Sprague-Dawley rat CCI model assessed as latency to paw withdrawal after 1 hr; type: functional; how it was run: as §8
Rattus norvegicus [25] = species on record: Rattus norvegicus; assay: Anti-dynamic allodynic effect in Sprague-Dawley rat CCI model assessed as latency to paw withdrawal after 1.5 hr; type: functional; how it was run: as §8
Rattus norvegicus [26] = species on record: Rattus norvegicus; assay: Anti-dynamic allodynic effect in Sprague-Dawley rat CCI model assessed as latency to paw withdrawal after 2 hr; type: functional; how it was run: as §8
Rattus norvegicus [27] = species on record: Rattus norvegicus; assay: Anti-dynamic allodynic effect in Sprague-Dawley rat CCI model assessed as latency to paw withdrawal after 2.5 hr; type: functional; how it was run: as §8
Rattus norvegicus [28] = assay: Anti-cold allodynia effect in Sprague-Dawley rat CCI model assessed as duration of paw withdrawal at 100 mg/kg, ip after 0.5 hr; type: functional; conditions: route intraperitoneal; how it was run: as §6
Rattus norvegicus [29] = assay: Anti-cold allodynia effect in Sprague-Dawley rat CCI model assessed as duration of paw withdrawal 100 mg/kg, ip after 1 hr; type: functional; conditions: route intraperitoneal; how it was run: as §6
Rattus norvegicus [30] = assay: Anti-cold allodynia effect in Sprague-Dawley rat CCI model assessed as duration of paw withdrawal 100 mg/kg, ip after 1.5 hr; type: functional; conditions: route intraperitoneal; how it was run: as §6
Mus musculus [31] = assay: Anticonvulsant activity in Swiss Albino mouse at 300 mg/kg, ip after 0.5 hr by scPIC test; type: functional, organism-based; design: dose 300 mg/kg; how it was run: as §1
Mus musculus [32] = assay: Anticonvulsant activity in Swiss Albino mouse at 300 mg/kg, ip after 4 hrs by scPIC test; type: functional, organism-based; design: dose 300 mg/kg; how it was run: as §1

SMILES	Activity (Mus musculus [1])	Activity (Mus musculus [2])	Activity (Mus musculus [3])	Activity (Mus musculus [4])	Activity (Mus musculus [5])	Activity (Mus musculus [7])	Activity (Mus musculus [8])	Activity (Mus musculus [9])	inhibition in vivo at 100 mg/kg (Mus musculus [10])	Activity (Rattus norvegicus [15])	Activity (Rattus norvegicus [16])	Activity (Rattus norvegicus [28])	Activity (Rattus norvegicus [29])	Activity (Rattus norvegicus [30])	also measured
O=C(O)CCCNC(=O)NN=C(Cc1ccccc1)Cc1ccccc1	inactive	inactive	inactive	Active	Active	inactive	inactive	10.3	94%	9.1 s	8.3 s	24.6 s	11.6 s	10.4 s	Activity (Mus musculus [6]): Active; Activity (Rattus norvegicus [11]): 9.2 s; Activity (Rattus norvegicus [12]): 9.7 s; Activity (Rattus norvegicus [13]): 1.3 s; Activity (Rattus norvegicus [14]): 3.2 s; Activity (Rattus norvegicus [17]): 8.5 s; Activity (Rattus norvegicus [18]): 22.2 s; Activity (Rattus norvegicus [19]): 7.9 s; Activity (Rattus norvegicus [20]): 8.9 s; Activity (Rattus norvegicus [21]): 11.8 s; Activity (Rattus norvegicus [22]): 7.4 s; Activity (Rattus norvegicus [23]): 12 s; Activity (Rattus norvegicus [24]): 13.5 s; Activity (Rattus norvegicus [25]): 10.9 s; Activity (Rattus norvegicus [26]): 10.9 s; Activity (Rattus norvegicus [27]): 10.3 s
O=C(O)CCCNC(=O)N/N=C/c1cccc([N+](=O)[O-])c1	inactive	inactive	Active	inactive	inactive	inactive	inactive	17.7	90%	39.5 s	13.7 s	46.3 s	56.9 s	44.5 s	Activity (Mus musculus [31]): Active; Activity (Mus musculus [32]): Active

Source: ChEMBL document CHEMBL1139875, “Discovery of 4-aminobutyric acid derivatives possessing anticonvulsant and antinociceptive activities: a hybrid pharmacophore approach” (2007)
